Results gathered from unrelated publications.
Each line is one published result; the experiments were not run side by side.
Read-out: cell growth or viability

| Compound | cell line | assay | setting | IC50 |
| --- | --- | --- | --- | --- |
| N.N.[Cl][Pt][Cl] | MIA PaCa-2 | resazurin | 72 h | 5.9 µM |
| COc1c2c(cc3c1OCO3)[C@]13C=C[C@H](OC)C[C@@H]1[N@](C2)C[C@H]3OC(=O)c1ccco1 | MOLT-4 | WST-1 |  | > 10 µM |
| N.N.[Cl][Pt][Cl] | PLC |  | 48 h | 47.2 µM |
| COCCOCOc1cc(O)c(-c2cc(-c3ccc(C(=O)O)cc3)n(C)n2)cc1C12CC3CC(CC(C3)C1)C2 | Jurkat | ATP luminescence | 24 h | 4.73 µM |
| COc1cccc2c1C(=O)c1c(O)c3c(c(O)c1C2=O)C[C@@](O)(C(=O)CO)C[C@@H]3O[C@H]1C[C@H](N)[C@H](O)[C@H](C)O1 | BT-549 |  | 48 h | 1.5 mg/L |
| Cl.O[C@]12C=C(c3nccc4c3[nH]c3ccccc34)[C@@H]3CCN(CCCC/C=C\CC1)C[C@@]31C[C@@H]3/C=C\CCCCN3[C@H]12 | BT-549 | neutral red | 48 h | 0.88 mg/L |
| COCCOCOc1cc(OCc2ccc(Br)cc2)c(C(=O)/C=C/c2ccc(C(=O)O)cc2)cc1C12CC3CC(CC(C3)C1)C2 | Jurkat | ATP luminescence | 24 h | 0.84 µM |
| CC1=C2C[C@H]3[C@@H](CC=C4C[C@@H](O)CC[C@@]43C)[C@@H]2CC[C@]12O[C@@H]1C[C@H](C)CN[C@H]1[C@H]2C | MIA PaCa-2 | MTS | 96 h | 17.1 µM |
| COc1c2c(cc3c1OCO3)[C@]13C=C[C@H](OC)C[C@@H]1[N@](C2)C[C@H]3OC(=O)c1ccoc1 | MOLT-4 | WST-1 |  | > 10 µM |
| C[C@H]1O[C@H](Oc2c(-c3ccc(O)c(O)c3)oc3cc(O)cc(O)c3c2=O)[C@@H](O)[C@@H](O)[C@@H]1O | SW780 | ATP luminescence | 72 h | 190 µM |
